Experimental data published in ChEMBL document CHEMBL3244161, “Azabicycloalkanes as analgetics. 3. Structure-activity relationships of 1-phenyl-6-azabicyclo[3.2.1]octanes and absolute stereochemistry of (+)-1-(3-hydroxyphenyl)-6-methyl-6-azabicyclo[3.2.1]octane and its 7-endo-methyl derivative” (J Med Chem, 1977).
The source made the active and inactive calls. No cut-off for these calls is given here.

Legend:
Mus musculus [1] = experiment: (§1) Acute toxicity in sc dosed mouse; format: organism-based; conditions: in vivo
Mus musculus [2] = experiment: Analgesic activity in mouse assessed as inhibition of AcOH-induced writhing up to 22.5 mg/kg, sc; format: functional, organism-based; parameters: dose 22.5 mg/kg
[3] = as §1; format: organism-based; conditions: in vivo
Oryctolagus cuniculus [4] = experiment: Narcotic antagonist activity in iv dosed rabbit assessed as inhibition of morphine-induced respiratory depression; format: functional
Summary of the method: (§2)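 Rabbits given test compound iv; read-out is antagonism of morphine-induced respiratory depression; expressed as AD50 in mg/kg or as % antagonism at a fixed dose.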

Mus musculus [5] = experiment: Analgesic activity in sc dosed mouse assessed as inhibition of AcOH-induced writhing; format: functional
Mus musculus [6] = experiment: Analgesic activity in mouse assessed as inhibition of AcOH-induced writhing up to 10 mg/kg, sc; format: functional, organism-based; parameters: dose 10 mg/kg
Oryctolagus cuniculus [7] = experiment: Narcotic antagonist activity in rabbit assessed as inhibition of morphine-induced respiratory depression at 5 mg/kg, iv; format: functional; summary of the method: as §2
Mus musculus [8] = experiment: Analgesic activity in sc dosed mouse by hot-plate method; format: functional; conditions: Mus musculus, sc; read-out: ED50
Mus musculus [9] = experiment: Analgesic activity in sc dosed mouse assessed as time duration of activity by hot-plate method; format: functional
[10] = Mus musculus, sc, read-out: ED50

SMILES	Activity (Mus musculus [2])	LD50 [3] [mg/kg]	ED50 (Mus musculus [5]; [10]) [mg/kg]	further results
CC(=O)Oc1cccc(C23CCCC(C2)N(C)C3C)c1.Cl (single isomer, unassigned; (-))				LD50 (Mus musculus [1]): 113.5 mg/kg
CCCN1C2CCCC(c3cccc(O)c3)(C2)C1C.Cl (racemic)	inactive	> 30		AD50 (Oryctolagus cuniculus [4]): 0.03 mg/kg
Cl.O=C(CCCN1CC2(c3cccc(O)c3)CCCC1C2)c1ccccc1 (racemic)		> 100	5.2	
C=CCN1CC2(c3ccccc3)CCCC1C2.O=C(O)C(=O)O (racemic)	inactive	> 100		AD50 (Oryctolagus cuniculus [4]): 2.2 mg/kg
Br.CC1N(C)C2CCCC1(c1ccc(O)cc1)C2 (racemic)	inactive	> 100		
COc1cccc(C23CCCC(C2)NC3)c1.O=C(O)C(=O)O (racemic)	inactive	> 100		
Br.CC(C)=CCN1C2CCCC(c3cccc(O)c3)(C2)C1C (racemic)		> 30	15	AD50 (Oryctolagus cuniculus [4]): 0.086 mg/kg
Br.CCCCCC(=O)Oc1cccc(C23CCCC(C2)N(C)C3C)c1 (racemic)		156	12.3	
CC1C2CCCC1(c1cccc(O)c1)C(C)N2C (racemic; 14)				Activity (Mus musculus [6]): inactive
CCN1C2CCCC(c3cccc(O)c3)(C2)C1C.Cl (racemic)	inactive	> 30		
CCCCCN1C2CCCC(c3cccc(O)c3)(C2)C1C.Cl (racemic)		36.7	1.5	inhibition (Oryctolagus cuniculus [7]): inactive
CN1CC[C@]23c4c5ccc(O)c4O[C@H]2[C@@H](O)C=C[C@H]3[C@H]1C5.Cl [MORPHINE HYDROCHLORIDE]			0.8	ED50 (Mus musculus [8]): 1.2 mg/kg
CC1C2CCCC1(c1cccc(O)c1)CN2C (racemic; 15) [listing 1 of 2 here]				Activity (Mus musculus [6]): inactive
CC(=O)Oc1cccc(C23CCCC(C2)N(C)C3C)c1.Cl (racemic)		123		ED50 (Mus musculus [5]): 2.9 mg/kg; ED50 (Mus musculus [8]): 3.5 mg/kg
CC1C2CCCC1(c1cccc(O)c1)CN2C (racemic; 13) [listing 1 of 2 here]				Activity (Mus musculus [6]): inactive
Br.CC1N(C)C2CCCC1(c1ccc(O)c(O)c1)C2 (racemic)		> 10		Activity (Mus musculus [6]): inactive
O=C(O)C(=O)O.c1ccc(CCN2CC3(c4ccccc4)CCCC2C3)cc1 (racemic)	inactive	> 100		
Cl.O=C(CCCN1CC2(c3cccc(O)c3)CCCC1C2)c1ccc(F)cc1 (racemic)		> 100	2	
Br.CC1N(C)C2CCCC1(c1cccc(OC(=O)c3cccnc3)c1)C2 (racemic)		184	5.5	

SMILES	Activity (Mus musculus [2])	LD50 [3] [mg/kg]	ED50 (Mus musculus [5]; [10]) [mg/kg]	further results
C#CCN1C2CCCC(c3cccc(O)c3)(C2)C1C.Cl (racemic)		> 100	22.5	AD50 (Oryctolagus cuniculus [4]): 0.19 mg/kg
CC1C2CCCC1(c1cccc(O)c1)C(C)N2C (racemic; 16)				Activity (Mus musculus [6]): inactive
CN1CC2(c3ccccc3)CCCC1C2.Cl (racemic)		> 30	22.8	
Br.COc1cccc(C23CCCC(C2)N(C)C3C)c1 (racemic)		25.9	6.1	
C/C=C\N1CC[C@]23CCCC[C@H]2[C@H]1Cc1ccc(O)cc13.Cl				AD50 (Oryctolagus cuniculus [4]): 0.014 mg/kg
Br.CCC1N(C)C2CCCC1(c1cccc(O)c1)C2 (racemic)		59.8	8.8	
Cl.Oc1cccc(C23CCCC(C2)N(CC2CCC2)C3)c1 (racemic)		> 30		Activity (Mus musculus [6]): inactive; AD50 (Oryctolagus cuniculus [4]): 3.5 mg/kg
C=CCN1C2CCCC(c3cccc(O)c3)(C2)C1C.Cl (racemic)		> 30	22.5	AD50 (Oryctolagus cuniculus [4]): 0.17 mg/kg
Br.Oc1cccc(C23CCCC(C2)NC3)c1 (racemic)	inactive	> 100		
CC(C)=CCN1CCC2(C)c3cc(O)ccc3CC1C2C.Cl (stereo unspecified) [PENTAZOCINE HYDROCHLORIDE]		190	4.5	ED50 (Mus musculus [8]): 12.3 mg/kg; AD50 (Oryctolagus cuniculus [4]): 1.5 mg/kg
Cl.Oc1cccc(C23CCCC(C2)N(CC2CC2)C3)c1 (racemic)		> 100	30	AD50 (Oryctolagus cuniculus [4]): 1.8 mg/kg
CC1C2CCCC1(c1cccc(O)c1)CN2C (racemic; 15) [listing 2 of 2 here]				AD50 (Oryctolagus cuniculus [4]): 0.18 mg/kg
Br.CC1N(C)C2CCCC1(c1cccc(OC(=O)c3ccccc3)c1)C2 (racemic)		156	5.7	
C=CCN1CC2(c3cccc(O)c3)CCCC1C2.Cl (racemic)	inactive	> 100		AD50 (Oryctolagus cuniculus [4]): 1.7 mg/kg
Br.CCC(=O)Oc1cccc(C23CCCC(C2)N(C)C3C)c1 (racemic)		114	2.3	ED50 (Mus musculus [8]): 9.9 mg/kg
Br.CC1C2CCCC1(c1cccc(O)c1)C(C)N2C (racemic; 14)		> 30		
Cl.O=C(CCCN1CC2(c3ccccc3)CCCC1C2)c1ccc(F)cc1 (racemic)		> 200	4.1	
CCCCCCN1CC2(c3cccc(O)c3)CCCC1C2.Cl (racemic)		> 100	17.5	
Br.COc1cccc(C23CCCC(C2)N(C)C3)c1 (racemic)		31.2	8.6	

SMILES	Activity (Mus musculus [2])	LD50 [3] [mg/kg]	ED50 (Mus musculus [5]; [10]) [mg/kg]	further results
CN1CC2(c3cc(O)cc(O)c3)CCCC1C2 (racemic)	inactive	> 225		
CCOC(=O)C1(c2ccccc2)CCN(C)CC1.Cl [MEPERIDINE HYDROCHLORIDE]		273	4.5	ED50 (Mus musculus [8]): 4.7 mg/kg
C=CCN1CC[C@]23c4c5ccc(O)c4O[C@H]2C(=O)CC[C@@]3(O)[C@H]1C5.Cl [NALOXONE HYDROCHLORIDE]				AD50 (Oryctolagus cuniculus [4]): 0.0044 mg/kg
Cl.O=C(CCN1CC2(c3cccc(O)c3)CCCC1C2)c1ccccc1 (racemic)		184	10.1	
Br.COc1cccc(C23CCCC(C2)NC3C)c1 (racemic)	inactive	> 100		
O=C(O)C(=O)O.c1ccc(C23CCCC(C2)N(CC2CC2)C3)cc1 (racemic)	inactive	> 30		inhibition in vivo at 5 mg/kg (Oryctolagus cuniculus [7]): 41%
C=CCN1CC[C@]23c4c5ccc(O)c4O[C@H]2[C@@H](O)C=C[C@H]3[C@H]1C5.Cl [NALORPHINE HYDROCHLORIDE]				AD50 (Oryctolagus cuniculus [4]): 0.16 mg/kg
Cl.Oc1cccc(C23CCCC(C2)N(C/C=C/c2ccccc2)C3)c1 (racemic)	inactive	> 100		AD50 (Oryctolagus cuniculus [4]): 0.96 mg/kg
COc1ccc2c3c1O[C@H]1[C@@H](O)C=C[C@H]4[C@@H](C2)N(C)CC[C@@]341.COc1ccc2c3c1O[C@H]1[C@@H](O)C=C[C@H]4[C@@H](C2)N(C)CC[C@@]341.O.O=P(O)(O)O.O=P(O)(O)O [CODEINE PHOSPHATE]		231	9.5	ED50 (Mus musculus [8]): 7.5 mg/kg
Br.CC1N(C)C2CCCC1(c1cc(O)cc(O)c1)C2 (racemic)	inactive	> 100		
C#CCN1CC2(c3cccc(O)c3)CCCC1C2.O=C(O)C(=O)O (racemic)	inactive	> 100		AD50 (Oryctolagus cuniculus [4]): 1.6 mg/kg
Cl.O=C(CCN1CC2(c3ccccc3)CCCC1C2)c1ccccc1 (racemic)	inactive	> 100		
Br.CC1NC2CCCC1(c1cccc(O)c1)C2 (racemic)	inactive	> 100		
CCCCN1C2CCCC(c3cccc(O)c3)(C2)C1C.Cl (racemic)		> 30		Activity (Mus musculus [6]): inactive
O=C(O)C(=O)O.Oc1cccc(C23CCCC(C2)N(CCc2ccccc2)C3)c1 (racemic)	inactive	> 100		
Br.CC1N(C)C2CCCC1(c1cccc(O)c1)C2 (racemic; 8)		113		ED50 (Mus musculus [5]): 4.5 mg/kg; ED50 (Mus musculus [8]): 8 mg/kg; Time (Mus musculus [9]): 127 min; AD50 (Oryctolagus cuniculus [4]): 2.6 mg/kg
Br.CC1N(C)C2CCCC1(c1ccccc1O)C2 (racemic)	inactive	> 100		
CC1C2CCCC1(c1cccc(O)c1)CN2C (racemic; 13) [listing 2 of 2 here]		> 30		AD50 (Oryctolagus cuniculus [4]): 1.1 mg/kg
Br.CCC1N(C)C2CCCC1(c1cccc(OC(C)=O)c1)C2 (racemic)		55.1	10.1	ED50 (Mus musculus [8]): 9.9 mg/kg
